Reference: ChEMBL document CHEMBL1156831, “Discovery of matrix metalloproteases selective and activated peptide-doxorubicin prodrugs as anti-tumor agents” (Bioorg Med Chem Lett, 2010)
Values after ≈ are worked out from the molar mass of the structure shown. Numbered stars: 1 amine (or outer) side, 2 acyl side, 3 side chain; on linkers, the order of the positions; unused ones are H or OH. Square brackets hold non-standard residues; d marks the D form. Peptide text beside a SMILES is read from it. * marks the point of attachment. ξ: configuration not given here. Doxorubicin(3'-N) = COc1cccc2c1C(=O)c1c(O)c3c(c(O)c1C2=O)C[C@@](O)(C(=O)CO)C[C@@H]3O[C@H]1C[C@H](N*)[C@H](O)[C@H](C)O1; X4 = O=C(c1cc(S(=O)(=O)O)cc(S(=O)(=O)O)c1)*; X6 = CN1CCN(CCCC(N[*:1])C(=O)[*:2])CC1; hTyr = N[C@@H](CCc1ccc(O)cc1)C(=O)O; X2 = O=C(C(CCc1ccncc1)N[*:1])[*:2]; hPhe = N[C@@H](CCc1ccccc1)C(=O)O; Cit = NC(=O)NCCC[C@H](N)C(=O)O; Suc = O=C(CCC(=O)[*:2])[*:1]; X5 = O=C(CS(=O)(=O)O)*; ξP = O=C(O)C1CCCN1; Bn = c1ccc(C*)cc1

Tests used:
[1] = Aqueous solubility at pH 7.4; format: physicochemical; details: aqueous medium
[2] = molecular target: Matrix metalloproteinase-14 (Homo sapiens) (UniProt P50281); test: Ratio Kcat to […] for MMP14
[3] = molecular target: Neprilysin (Homo sapiens) (UniProt P08473); test: Ratio Kcat to […] for neprilysin
Neprilysin (Homo sapiens), sequence (P08473 whole entry): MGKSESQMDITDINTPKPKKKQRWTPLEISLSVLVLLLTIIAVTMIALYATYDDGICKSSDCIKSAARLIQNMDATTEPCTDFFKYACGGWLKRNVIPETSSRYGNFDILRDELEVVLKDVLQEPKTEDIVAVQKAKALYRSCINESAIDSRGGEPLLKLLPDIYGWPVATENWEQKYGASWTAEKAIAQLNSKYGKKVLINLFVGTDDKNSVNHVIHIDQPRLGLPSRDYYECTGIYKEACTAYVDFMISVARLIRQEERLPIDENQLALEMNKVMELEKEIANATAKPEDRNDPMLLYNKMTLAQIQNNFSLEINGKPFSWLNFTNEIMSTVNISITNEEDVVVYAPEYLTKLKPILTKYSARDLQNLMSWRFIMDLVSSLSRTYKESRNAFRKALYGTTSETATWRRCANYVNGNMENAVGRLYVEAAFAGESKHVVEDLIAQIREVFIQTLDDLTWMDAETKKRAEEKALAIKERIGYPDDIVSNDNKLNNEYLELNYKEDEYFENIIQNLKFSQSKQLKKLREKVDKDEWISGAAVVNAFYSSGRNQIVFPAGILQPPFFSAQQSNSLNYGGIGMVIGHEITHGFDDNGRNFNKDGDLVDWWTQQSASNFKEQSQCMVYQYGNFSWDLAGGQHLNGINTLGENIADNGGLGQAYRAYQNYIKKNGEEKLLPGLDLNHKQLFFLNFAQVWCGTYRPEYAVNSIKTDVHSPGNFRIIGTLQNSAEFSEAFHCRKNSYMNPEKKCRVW

[4] = molecular target: Matrix metalloproteinase-9 (Homo sapiens) (UniProt P14780); test: Ratio Kcat to Ki for MMP9
Matrix metalloproteinase-9 (Homo sapiens), sequence (P14780 whole entry): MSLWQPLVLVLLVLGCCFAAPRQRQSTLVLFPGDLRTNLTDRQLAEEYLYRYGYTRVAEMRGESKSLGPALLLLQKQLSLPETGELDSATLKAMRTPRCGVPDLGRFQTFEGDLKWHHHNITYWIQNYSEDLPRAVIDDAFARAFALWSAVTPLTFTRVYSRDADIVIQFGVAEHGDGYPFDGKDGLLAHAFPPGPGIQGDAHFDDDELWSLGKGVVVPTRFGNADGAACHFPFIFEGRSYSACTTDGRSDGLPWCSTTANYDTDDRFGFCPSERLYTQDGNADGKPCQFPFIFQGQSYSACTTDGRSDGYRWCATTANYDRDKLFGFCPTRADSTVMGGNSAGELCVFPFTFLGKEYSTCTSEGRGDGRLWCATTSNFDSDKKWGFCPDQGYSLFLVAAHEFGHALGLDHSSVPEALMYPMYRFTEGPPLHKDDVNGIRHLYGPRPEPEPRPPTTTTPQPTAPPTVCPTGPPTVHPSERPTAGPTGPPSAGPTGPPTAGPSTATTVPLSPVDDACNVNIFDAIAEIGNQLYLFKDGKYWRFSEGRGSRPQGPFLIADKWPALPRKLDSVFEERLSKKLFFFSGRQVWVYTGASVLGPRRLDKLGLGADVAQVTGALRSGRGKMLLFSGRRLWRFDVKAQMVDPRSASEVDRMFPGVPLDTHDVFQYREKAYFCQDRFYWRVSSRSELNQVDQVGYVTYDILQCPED

[5] = Compound remaining in mouse blood after 6 hrs; format: ADME, tissue-based; details: read-out: Stability
[6] = molecular target: 72 kDa type IV collagenase (Homo sapiens) (UniProt P08253); test: Ratio Kcat to Ki for MMP2
72 kDa type IV collagenase (Homo sapiens), sequence (P08253 110-660 limits assumed): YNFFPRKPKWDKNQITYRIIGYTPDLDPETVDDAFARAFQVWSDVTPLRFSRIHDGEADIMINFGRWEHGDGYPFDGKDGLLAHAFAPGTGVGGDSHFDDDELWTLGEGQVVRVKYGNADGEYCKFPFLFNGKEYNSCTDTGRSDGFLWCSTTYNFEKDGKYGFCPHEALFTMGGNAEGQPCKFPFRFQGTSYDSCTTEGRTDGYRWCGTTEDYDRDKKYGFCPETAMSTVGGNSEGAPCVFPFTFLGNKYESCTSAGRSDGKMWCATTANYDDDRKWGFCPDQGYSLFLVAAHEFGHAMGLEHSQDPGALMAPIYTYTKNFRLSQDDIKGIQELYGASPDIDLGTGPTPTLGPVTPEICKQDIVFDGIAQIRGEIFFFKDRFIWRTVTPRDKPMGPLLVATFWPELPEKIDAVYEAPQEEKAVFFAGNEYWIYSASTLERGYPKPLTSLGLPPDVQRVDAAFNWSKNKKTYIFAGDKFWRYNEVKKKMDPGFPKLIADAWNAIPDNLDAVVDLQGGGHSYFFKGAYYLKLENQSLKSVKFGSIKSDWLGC

[7] = Biodistribution in tumor in mouse bearing human HT1080 relative to doxorubicin; format: ADME, organism-based, Neoplasm; details: in vivo
How it was run: (§1)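 Dox was measured in HT1080 xenograft tumor and in heart tissue 24 h after a single iv dose in mice. The tumor/heart Dox ratio was normalized to the ratio obtained with free Dox.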

Bone marrow [8] = test: Bone marrow toxicity in mouse bone marrow assessed as reticulocyte count at 2 umol/kg qd for 10 days; format: tissue-based; details: in vivo, 240 h
How it was run: (§2)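 Mice were dosed once daily for 10 days (qdx10). Marrow toxicity was read out as the reticulocyte level, expressed as a percentage, and compared with vehicle-treated mice.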

[9] = Ratio of drug level in tumor to heart in mouse bearing human HT1080 cells relative to doxorubicin; format: ADME; details: ht-1080; how it was run: as §1
Bone marrow [10] = test: Bone marrow toxicity in mouse bone marrow assessed as reticulocyte count at 4 umol/kg qd for 10 days; format: tissue-based; details: in vivo, 240 h; how it was run: as §2
Bone marrow [11] = test: Bone marrow toxicity in mouse bone marrow assessed as reticulocyte count at 6 umol/kg qd for 10 days; format: tissue-based; details: in vivo, 240 h; how it was run: as §2
Bone marrow [12] = test: Bone marrow toxicity in mouse bone marrow assessed as reticulocyte count at 14 umol/kg qd for 10 days; format: tissue-based; details: in vivo, 240 h; how it was run: as §2

Structure (SMILES)	solubility [1]	Ratio [2]	Ratio [3]	Ratio [4]	remaining at 6 h [5]	Ratio [6]	Drug uptake [7]	Ratio [9]	Activity (Bone marrow [8])	Activity (Bone marrow [10])	Activity (Bone marrow [11])	Activity (Bone marrow [12])
COc1cccc2c1C(=O)c1c(O)c3c(c(O)c1C2=O)C[C@@](O)(C(=O)CO)C[C@@H]3O[C@H]1C[C@H](NC(=O)[C@H](CC(C)C)NC(=O)[C@H](Cc2ccc(O)cc2)NC(=O)[C@H](CSCc2ccccc2)NC(=O)CNC(=O)[C@H](CC(C)C)NC(=O)[C@@H]2CCCN2C(=O)[C@H](CCC(=O)O)NC(C)=O)[C@H](O)[C@H](C)O1 (Ac-EPLGC(Bn)YL-{Doxorubicin(3'-N)})	> 2200 µg/mL	97	< 1	107	90%	40						
COc1cccc2c1C(=O)c1c(O)c3c(c(O)c1C2=O)C[C@@](O)(C(=O)CO)C[C@@H]3O[C@H]1C[C@H](N)[C@H](O)[C@H](C)O1 [DOXORUBICIN]							1600 pmol/g	1	0.4%	0.1%	0.3%	0.2%
COc1cccc2c1C(=O)c1c(O)c3c(c(O)c1C2=O)C[C@@](O)(C(=O)CO)C[C@@H]3O[C@H]1C[C@H](NC(=O)[C@H](CC(C)C)NC(=O)[C@H](CC(C)C)NC(=O)CNC(=O)[C@H](CC(C)C)NC(=O)[C@@H]2CCCN2C(C)=O)[C@H](O)[C@H](C)O1 (Ac-PLGLL-{Doxorubicin(3'-N)})		4	22	> 120		18						
COc1cccc2c1C(=O)c1c(O)c3c(c(O)c1C2=O)C[C@@](O)(C(=O)CO)C[C@@H]3O[C@H]1C[C@H](NC(=O)[C@H](CC(C)C)NC(=O)[C@H](Cc2ccc(O)cc2)NC(=O)[C@H](COCc2ccccc2)NC(=O)CNC(=O)[C@H](CC(C)C)NC(=O)C2CCCN2C(=O)CCC(=O)O)[C@H](O)[C@H](C)O1 (stereo partly drawn) (Suc-[ξP]LGS(Bn)YL-{Doxorubicin(3'-N)})	1400 µg/mL (≈ 1030 µM)	89	< 1	52	100%	20						
COc1cccc2c1C(=O)c1c(O)c3c(c(O)c1C2=O)C[C@@](O)(C(=O)CO)C[C@@H]3O[C@H]1C[C@H](NC(=O)[C@H](CC(C)C)NC(=O)[C@H](Cc2ccc(O)cc2)NC(=O)[C@@H](NC(=O)CNC(=O)[C@H](CO)NC(=O)[C@@H]2CCCN2C(=O)c2cc(S(=O)(=O)O)cc(S(=O)(=O)O)c2)[C@@H](C)OCc2ccccc2)[C@H](O)[C@H](C)O1 (X4-PSGT(Bn)YL-{Doxorubicin(3'-N)})		> 120	< 1	> 120	100%	114	600 pmol/g	13				
COc1cccc2c1C(=O)c1c(O)c3c(c(O)c1C2=O)C[C@@](O)(C(=O)CO)C[C@@H]3O[C@H]1C[C@H](NC(=O)[C@H](CC(C)C)NC(=O)CNC(=O)[C@H](CC(C)C)NC(=O)[C@@H]2CCCN2C(C)=O)[C@H](O)[C@H](C)O1 (Ac-PLGL-{Doxorubicin(3'-N)})				< 1		< 1						
COc1cccc2c1C(=O)c1c(O)c3c(c(O)c1C2=O)C[C@@](O)(C(=O)CO)C[C@@H]3O[C@H]1C[C@H](NC(=O)[C@H](CC(C)C)NC(=O)[C@H](C)NC(=O)[C@H](Cc2ccc(O)cc2)NC(=O)[C@H](CC(C)C)NC(=O)CNC(=O)[C@H](CC(C)C)NC(=O)[C@@H]2CCCN2C(C)=O)[C@H](O)[C@H](C)O1 (Ac-PLGLYAL-{Doxorubicin(3'-N)})		> 120	> 120	> 120		> 120						
COc1cccc2c1C(=O)c1c(O)c3c(c(O)c1C2=O)C[C@@](O)(C(=O)CO)C[C@@H]3O[C@H]1C[C@H](NC(=O)[C@H](CC(C)C)NC(=O)[C@H](Cc2ccc(O)cc2)NC(=O)[C@H](COCc2ccccc2)NC(=O)CNC(=O)[C@H](CCCNC(N)=O)NC(=O)[C@@H]2CCCN2C(=O)CS(=O)(=O)O)[C@H](O)[C@H](C)O1 (X5-P[Cit]GS(Bn)YL-{Doxorubicin(3'-N)})	> 2300 µg/mL	56	< 1	38	29%	25						

The next lines start with results.

solubility [1]	Ratio [2]	Ratio [3]	Ratio [4]	remaining at 6 h [5]	Ratio [6]	Drug uptake [7]	Ratio [9]	Structure (SMILES)	Activity (Bone marrow [8])	Activity (Bone marrow [10])	Activity (Bone marrow [11])	Activity (Bone marrow [12])
> 2400 µg/mL	111	< 1	25	90%	37	1500 pmol/g	16	COc1cccc2c1C(=O)c1c(O)c3c(c(O)c1C2=O)C[C@@](O)(C(=O)CO)C[C@@H]3O[C@H]1C[C@H](NC(=O)[C@H](CC(C)C)NC(=O)[C@H](Cc2ccc(O)cc2)NC(=O)[C@H](COCc2ccccc2)NC(=O)CNC(=O)[C@H](CC(C)C)NC(=O)[C@@H]2CCCN2C(=O)CS(=O)(=O)O)[C@H](O)[C@H](C)O1 (X5-PLGS(Bn)YL-{Doxorubicin(3'-N)})				
	> 120	22	390		88			COc1cccc2c1C(=O)c1c(O)c3c(c(O)c1C2=O)C[C@@](O)(C(=O)CO)C[C@@H]3O[C@H]1C[C@H](NC(=O)[C@H](CC(C)C)NC(=O)[C@H](Cc2ccc(O)cc2)NC(=O)[C@H](CC(C)C)NC(=O)CNC(=O)[C@H](CC(C)C)NC(=O)[C@@H]2CCCN2C(C)=O)[C@H](O)[C@H](C)O1 (Ac-PLGLYL-{Doxorubicin(3'-N)})				
	25	< 1	34		7			COc1cccc2c1C(=O)c1c(O)c3c(c(O)c1C2=O)C[C@@](O)(C(=O)CO)C[C@@H]3O[C@H]1C[C@H](NC(=O)[C@H](CC(C)C)NC(=O)[C@H](Cc2ccc(O)cc2)NC(=O)[C@H](COCc2ccccc2)NC(=O)CNC(=O)[C@H](CC(C)C)NC(=O)[C@@H]2CCCN2C(C)=O)[C@H](O)[C@H](C)O1 (Ac-PLGS(Bn)YL-{Doxorubicin(3'-N)})				
	24	8	1		6			COc1cccc2c1C(=O)c1c(O)c3c(c(O)c1C2=O)C[C@@](O)(C(=O)CO)C[C@@H]3O[C@H]1C[C@H](NC(=O)[C@H](CC(C)C)NC(=O)[C@H](Cc2ccc(O)cc2)NC(=O)[C@H](CC(C)C)NC(=O)CNC(=O)[C@H](CC(C)C)NC(C)=O)[C@H](O)[C@H](C)O1 (Ac-LGLYL-{Doxorubicin(3'-N)})				
130 µg/mL (≈ 98.1 µM)	> 120	< 1	73	100%	55			COc1cccc2c1C(=O)c1c(O)c3c(c(O)c1C2=O)C[C@@](O)(C(=O)CO)C[C@@H]3O[C@H]1C[C@H](NC(=O)[C@H](CC(C)C)NC(=O)C(CCCN2CCN(C)CC2)NC(=O)[C@H](CCc2ccccc2)NC(=O)CNC(=O)[C@H](CC(C)C)NC(=O)[C@@H]2CCCN2C(C)=O)[C@H](O)[C@H](C)O1 (stereo partly drawn) (Ac-PLG[hPhe][X6]L-{Doxorubicin(3'-N)})				
1 µg/mL (≈ 0.767 µM)	> 120	< 1	> 120	13%	116			COc1cccc2c1C(=O)c1c(O)c3c(c(O)c1C2=O)C[C@@](O)(C(=O)CO)C[C@@H]3O[C@H]1C[C@H](NC(=O)[C@H](CC(C)C)NC(=O)[C@H](CCc2ccc(O)cc2)NC(=O)[C@H](CCc2ccccc2)NC(=O)CNC(=O)[C@H](CC(C)C)NC(=O)[C@@H]2CCCN2C(C)=O)[C@H](O)[C@H](C)O1 (Ac-PLG[hPhe][hTyr]L-{Doxorubicin(3'-N)})				
	< 1	5	< 1		< 1			COc1cccc2c1C(=O)c1c(O)c3c(c(O)c1C2=O)C[C@@](O)(C(=O)CO)C[C@@H]3O[C@H]1C[C@H](NC(=O)[C@H](CC(C)C)NC(=O)[C@H](CC(C)C)NC(=O)CNC(=O)[C@H](CC(C)C)NC(C)=O)[C@H](O)[C@H](C)O1 (Ac-LGLL-{Doxorubicin(3'-N)})				
380 µg/mL (≈ 294 µM)	58	< 1	43	59%	21			COc1cccc2c1C(=O)c1c(O)c3c(c(O)c1C2=O)C[C@@](O)(C(=O)CO)C[C@@H]3O[C@H]1C[C@H](NC(=O)[C@H](CC(C)C)NC(=O)[C@H](Cc2ccc(O)cc2)NC(=O)C(CCc2ccncc2)NC(=O)CNC(=O)[C@H](CC(C)C)NC(=O)[C@@H]2CCCN2C(C)=O)[C@H](O)[C@H](C)O1 (stereo partly drawn) (Ac-PLG[X2]YL-{Doxorubicin(3'-N)})				
40 µg/mL (≈ 32.5 µM)	69	2.1	79	31%	24			COC[C@H](NC(=O)CNC(=O)[C@H](CC(C)C)NC(=O)[C@@H]1CCCN1C(C)=O)C(=O)N[C@@H](Cc1ccc(O)cc1)C(=O)N[C@@H](CC(C)C)C(=O)N[C@H]1C[C@H](O[C@H]2C[C@](O)(C(=O)CO)Cc3c(O)c4c(c(O)c32)C(=O)c2c(OC)cccc2C4=O)O[C@@H](C)[C@H]1O (Ac-PLGS(Me)YL-{Doxorubicin(3'-N)})				
	19	1	< 1		11			COc1cccc2c1C(=O)c1c(O)c3c(c(O)c1C2=O)C[C@@](O)(C(=O)CO)C[C@@H]3O[C@H]1C[C@H](NC(=O)[C@H](CC(C)C)NC(=O)[C@H](C)NC(=O)[C@H](CCc2ccccc2)NC(=O)CNC(=O)[C@H](CC(C)C)NC(=O)[C@@H]2CCCN2C(C)=O)[C@H](O)[C@H](C)O1 (Ac-PLG[hPhe]AL-{Doxorubicin(3'-N)})				
